Experimental data collected from several papers.
Compare with care: the assays were run in different laboratories.
Target: Serine/threonine-protein kinase 32C (STK32C, Homo sapiens, UniProt Q86UX6)

SMILES	test	setting	measurement	result
COc1cc(Cl)c(C(=O)N[C@@H](CN[C@H]2CC[C@@H](N)CC2)Cc2ccc(C#N)cc2)cc1-c1ccc(CN[C@H](C)c2ccc(C)cc2)o1	enzyme activity, inhibitor	1 µM	remaining activity	95%
CCCCNc1ncc2c(-c3ccc(F)cc3)nn(C[C@H]3CC[C@H](N)CC3)c2n1	target engagement in cells, inhibitor, chemoproteomics	20 mM	inhibition	55%
O=C(Nc1cnn(-c2csc(C(=O)NC3COC3)c2)c1)Nc1ccccc1Cl	enzyme activity, inhibitor	5 µM	remaining activity	113%
Cc1ccc(C(=O)Nc2ccc(CN3CCN(C)CC3)c(C(F)(F)F)c2)cc1C#Cc1cnc2cccnn12	enzyme activity	23.5 nM	remaining activity	100%
Nc1ncnc2occ(-c3ccc(NC(=O)Nc4cc(C(F)(F)F)ccc4F)cc3)c12	cell-free assay	20 µM	remaining signal	91%
O=C(CSc1nc2nccnc2c(=O)n1CCc1ccccc1)Nc1nccs1	enzyme activity, inhibitor	10 µM	inhibition	-9%
CN1CC(Oc2cnc(C#N)cc2-c2ccn3nc(NC(=O)C4CC4)cc3c2)C1	enzyme activity, inhibitor	1 µM	inhibition	-5%
CC(C)(O)[C@H]1CC[C@H](Nc2ccc3ncc(-c4cccc(C(F)(F)F)c4)n3n2)CC1	enzyme activity, inhibitor	1 µM	remaining activity	83.2%
CN(C)C(=O)Cn1cc(-c2nc(C3(c4ccc(-c5cnc(N)nc5)cc4)CC3)no2)cn1	cell-free assay, competition with immobilised ligand	1 µM	remaining binding	100%
O=C(Nc1cnn(-c2csc(C(=O)NC3COC3)c2)c1)Nc1c(F)cccc1Cl	enzyme activity, inhibitor	5 µM	remaining activity	90.7%
CS(=O)(=O)Nc1cccc(-c2csc(NC(=O)CSc3nc4nccnc4c(=O)n3CCc3ccccc3)n2)c1	enzyme activity, inhibitor	10 µM	inhibition	-5%
COc1cccc2c(NCc3ccccc3)nc(-n3c(N)nc4ccccc43)nc12	target engagement in cells, inhibitor, chemoproteomics	20 mM	inhibition	13.6%
Cc1nc(C2CCN(C(=O)c3ccc(OC(F)(F)F)cc3N)CC2)c2ncc(N3CCN(C)CC3)cc2n1	cell-free assay, competition with immobilised ligand	1 µM	remaining binding	100%
